Hits are enriched below; roughly 4.8% of the tested compounds scored in any of these assays.
NF-kB expr up: activators of NF-kB expression in neurons, primary screen, cell-based, HTS | fold change at 12.5 µM | AID 1239, 2008 | hit rate 1.6% among 190,000 | human neuronal cells, NF-kB reporter expression; active compounds read high; in the data active = fold change above about 3.3
APP 5UTR inh: inhibitors of APP translation via 5'UTR reporter, primary screen, APP 5'UTR luciferase, SH-SY5Y cells. SH-SY5Y APP 5'UTR-luciferase reporter, luminescence. inhibition, % at 2 µM. hit rate 0.82% among 190,000;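 active = inhibition above a set limit, derived from the sample mean plus 3 SD, cut at about 45% in these data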
STAT1 act: STAT1 signaling activators, primary screen, cell-based, HTS, luciferase reporter | NIH 3T3 STAT1-luciferase reporter, IFN-gamma, luminescence; 100% = IFN-gamma alone, no compound | activation (% of control), % at 5.5 µM | hit rate 2.6% among 200,000 | AID 932, 2007;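 active = activation above the screen-wide mean activation plus 3 SD, cut at about 130% in these data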
FLuc inhib CS: firefly luciferase enzyme inhibitors, primary screen, artefact control for luciferase-based inhibitor screens, biochemical, luminescence, ATPLite | Luciferin 4-monooxygenase (Photinus pyralis), P08659 | 10 min | inhibition, % at 10 µM | hit rate 1.5% among 200,000 | AID 1006, 2008;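 active = inhibition above about 50% when tested at 10 µM, limit read from the data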
Target sequence (P08659 whole entry, looked up): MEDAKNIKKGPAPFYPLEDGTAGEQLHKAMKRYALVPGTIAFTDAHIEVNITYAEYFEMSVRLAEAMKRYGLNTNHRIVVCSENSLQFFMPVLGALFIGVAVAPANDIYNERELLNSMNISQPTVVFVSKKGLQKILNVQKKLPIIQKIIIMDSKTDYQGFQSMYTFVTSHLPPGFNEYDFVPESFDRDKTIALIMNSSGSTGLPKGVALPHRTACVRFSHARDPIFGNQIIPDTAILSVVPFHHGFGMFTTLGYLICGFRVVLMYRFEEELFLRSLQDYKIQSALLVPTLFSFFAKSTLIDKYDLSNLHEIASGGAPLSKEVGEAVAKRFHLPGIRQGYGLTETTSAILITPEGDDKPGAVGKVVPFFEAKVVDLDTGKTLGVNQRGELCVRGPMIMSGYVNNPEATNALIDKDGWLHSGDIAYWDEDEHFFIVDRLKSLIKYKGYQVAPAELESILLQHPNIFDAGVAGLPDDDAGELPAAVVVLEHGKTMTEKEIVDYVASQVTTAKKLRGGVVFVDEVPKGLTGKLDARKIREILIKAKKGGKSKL
FLuc act counter: FLuc activators, initial screening, artefact control for FLuc-dependent activation tests, biochemical, ATPlite luminescence; Luciferin 4-monooxygenase (Photinus pyralis), P08659; ATPlite luciferase biochemical, 10 min; 0 = ATP-free wells, 1 = DMSO control; activation factor at 10 µM; 200,000 tested, under 10 active; AID 1027, 2008;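 active = luciferase activation factor, scaled between plate controls, of at least 2 with compound at 10 µM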
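System: luciferase plus luciferin reagent, cell-free; medium: PBS as buffer for the ATP substrate; dosing: test compounds dosed from 2 mM stocks in 100% DMSO; timing: 10 min post-reagent at room temperature; measured by: luminescence measurement of luciferase light output; evaluation: luciferase activation, seen as luminescence increase over controls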
APP 5'UTR act: activators of APP 5'UTR luciferase reporter, primary screen, SH-SY5Y cells. activation, % at 2 µM. AID 1276, 2008. hit rate 1% among 190,000. SH-SY5Y APP 5'UTR luciferase reporter, luminescence; zero percent = DMSO vehicle wells;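 active = activation above a set limit, based on mean plus 3 SD of controls, cut at about 140% in these data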
Of the large screens only hits and unclear results are named; the others gave an inactive call.

NNC(=O)CSc1cccc2cccnc12	none
Cc1cc(/C=C2\NC(=S)N(C)C2=O)ccc1N1CCCC1	STAT1 act 137.5
Cc1ccccc1NC(=O)c1csc2c1CCCC2	none
COC(=O)c1ccc(N(C(=O)c2ccco2)C(C(=O)NC2CCCC2)c2ccco2)cc1 (configuration not stated)	none
COc1cccc(C(=O)Nc2nc(C)cs2)c1	NF-kB expr up 3.7, STAT1 act 148.5, APP 5'UTR act 163.6
COc1ccc(C/C(C)=N/NC(=O)c2cccnc2)cc1	none
CCN(CC)c1ccc(/C=C(/C#N)C(=O)NC(C)C)o1	none
Cc1ccc(S(=O)(=O)Nc2ccc(-c3nc4ccc(C)cc4s3)cc2)cc1	none (no result: FLuc inhib CS, FLuc act counter)
O=C(Oc1c(CN2CCOCC2)cc(Cl)c2cccnc12)c1ccccc1	APP 5UTR inh 53
COC(=O)c1cccc(NC(=O)c2onc3c2CCCC3)c1	NF-kB expr up 10, STAT1 act 150, FLuc inhib CS 62
CN(Cc1nc(Cc2cccc(C(F)(F)F)c2)no1)C1CC(C)(C)NC(C)(C)C1	none
CC(NC(=O)OC(C)(C)C)C(=O)NC(CCC(=O)OCc1ccccc1)C(N)=O (configuration not stated)	none
O=C(c1cccc(Cl)c1)C1CCCN(C(=O)c2ccoc2)C1 (configuration not stated)	none
CCc1nc2ccccc2[nH]1	none
O=C(NCc1nc2ccccc2[nH]1)c1ccc([N+](=O)[O-])cc1	none
Cc1cc(NC(=O)C2COc3ccccc3O2)no1 (configuration not stated)	none
S=C(c1ccc(-c2ccc(Cl)cc2Cl)o1)N1CCCCC1	NF-kB expr up 3.9, STAT1 act 144
C=CCNc1cc(N2CCCC2)ccc1[N+](=O)[O-]	APP 5UTR inh 57.0
Cc1ccc(NC(=O)C(=O)NCC2CCCO2)cc1C (configuration not stated)	STAT1 act 141.6
Cc1cccc(OCCNc2cc(N3CCN(CCO)CC3)ccc2[N+](=O)[O-])c1	none
CC1CN(C(=O)c2ccccc2)c2ccccc2NC1=O (configuration not stated)	none
Oc1ccccc1/C=N/Nc1ccccc1	none
c1ccc(-c2ccc(SCc3cccnc3)nn2)nc1	none
COc1cc(NC(=O)c2cc(C)nc3ccccc23)cc(OC)c1OC	none
COC(=O)c1sccc1NC(=S)N1CCC(C(N)=O)CC1	none
Cc1ccc(Nc2nc(C(=O)N3CCC(C(=O)N4CCN(C)CC4)CC3)cs2)cc1	none
C=C(C)CC1(NC(C)c2ccccc2)CCCCC1 (configuration not stated)	none
Cc1ccc(O)c(C(=O)/C=C/c2ccc3c(c2)OCCO3)c1	none
COc1ccc2nc(N3CCOCC3)cc(C)c2c1	NF-kB expr up 5
O=C(O)CSc1nnc(NC(=O)c2ccc3c(c2)OCO3)s1	FLuc inhib CS 91
Cc1ccc(C(=O)NC(=S)NCC2CCCO2)cc1 (configuration not stated)	STAT1 act 128.6
CCOc1ccc(-n2c(C)cc(/C=N/NC(=O)C(N)=O)c2C)cc1	none
CCn1c(SCC(=O)NC2CCS(=O)(=O)C2)nnc1-c1ccccc1 (configuration not stated)	none
COc1ccc(/C=C2\COc3ccccc3C2=O)cc1OC	none
Nc1cc([N+](=O)[O-])ccc1Nc1ccccc1	none
O=C(COc1ccc(Cl)cc1[N+](=O)[O-])N/N=C/c1cccs1	none
Cc1nc2ccc([N+](=O)[O-])cc2[nH]1	none
Cc1ccc(-c2cc(-c3ccccc3C)[nH]n2)c(O)c1	NF-kB expr up 6.29
Cc1ccc(O)c(-c2cc(-c3ccccc3F)[nH]n2)c1	NF-kB expr up 4.35
O=C(c1c[nH]c2ccccc2c1=O)N1CCCCCC1	none
N#C/C=C(/N)N1CCN(c2ccc(Cl)c(Cl)c2)CC1	none
Cc1c(C(=O)C(=O)N2c3ccccc3CC2C)c2ccccc2n1C (configuration not stated)	none
COc1cccc(NC(=O)Nc2ccc(C)c(Cl)c2)c1	STAT1 act 133
CCN1/C(=C/c2ccc3cc(C)ccc3[n+]2CC)Sc2cc(C)ccc21	APP 5UTR inh 63
Nc1ccc2nc(-c3ccc(N)c(Cl)c3)[nH]c2c1	STAT1 act 132, FLuc inhib CS 52
Cn1ccs/c1=N\C(=O)Nc1ccccc1	STAT1 act 141
Cn1c(CCc2ccc(N)cc2)nc2ccccc21	FLuc inhib CS 55
Clc1ccc(C(c2nnnn2C2CCCCC2)N(Cc2cccnc2)Cc2ccco2)cc1 (configuration not stated)	none
COc1cccc(-n2nc(C#N)c(Cl)cc2=O)c1	APP 5UTR inh 91.3
Cc1cc(N/N=C/c2ccncc2)nc2ccccc12	STAT1 act 147
O=c1[nH]c2ccccc2nc1/C=C(\O)c1cccs1	STAT1 act 146
Cc1cccc(NC(=O)c2onc3c2CCCC3)c1C	STAT1 act 140
COc1ccc(-n2c(C)cc(/C=C(\C#N)C(=O)NCc3ccco3)c2C)cc1	none
COc1ccc2nc(NC(=O)C3CCCO3)sc2c1 (configuration not stated)	NF-kB expr up 3.5, STAT1 act 150, APP 5'UTR act 138
Cc1cc(C(=O)COC(=O)c2ccc3c(c2)OCO3)c(C)n1CC1CCCO1 (configuration not stated)	FLuc inhib CS 67
Cc1nc2ccccc2nc(C)c1=NO	STAT1 act 138.0
O=C(c1ccc(F)cc1)N(C(=O)c1ccc(F)cc1)c1ncccn1	APP 5UTR inh 71
Cc1ccc(SCc2cn3cccnc3n2)cc1	none
COc1ccccc1-c1ccc(Nc2cccc(C(C)=O)c2)nn1	none
O=S1(=O)N=C(Nc2ccc(O)cc2)c2ccccc21	none
COCCNC(=O)/C(C#N)=C/c1cc(C)n(-c2ccc(C)cc2)c1C	NF-kB expr up 6.19, STAT1 act 145.3, FLuc inhib CS 72.4, APP 5'UTR act 153.7
CC(C)n1cnc2cc(NCc3ccccn3)ccc21	none
Cc1nc(C(C)NC(=O)CCc2nnc(CCCc3ccccc3)o2)c(C)s1 (configuration not stated)	STAT1 act 148.8
CCOC(=O)C1(Cc2cccc(Cl)c2)CCCN(C(=O)c2cccc(C)n2)C1 (configuration not stated)	none
O=C1/C(=C/c2cccs2)Cc2ccccc21	FLuc inhib CS 58
Cc1ccc(-c2cnc3c(Cl)c(C)nn3c2)cc1	NF-kB expr up 6.5, FLuc inhib CS 58, APP 5'UTR act 244
CCCCOC(=O)Nc1ccc(C)c(Cl)c1	STAT1 act 143
Cc1sc2ncnc(N/N=C/c3ccccc3O)c2c1C	APP 5UTR inh 77
O=C(NCCCCCCNC(=O)c1cccs1)c1cccs1	none
NC(=O)CSc1nc(N)c2c3c(sc2n1)CCCCC3	none
CCOCc1nnc(NC(=O)c2ccc(OC)cc2)s1	APP 5UTR inh 47
c1ccc(-n2nnnc2SCc2cn3ccccc3n2)cc1	none
O=C1c2ccccc2CN1CCSC(=S)N1CCOCC1	STAT1 act 130

Compound activity deposited in PubChem BioAssay by several laboratories.
